Measurements from ChEMBL document CHEMBL5260806, “Hydrogen peroxide activated quinone methide precursors with enhanced DNA cross-linking capability and cytotoxicity towards cancer cells” (Eur J Med Chem, 2017).

Assays:
OVCAR-4 = assay: Anticancer activity against human OVCAR-4 cells assessed as cell growth inhibition incubated for 48 hrs by sulforhodamine B assay; format: functional
Outline: (§1)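 NCI DTP 60-cell-line screen run at National Cancer Institute. Cells grown in RPMI 1640 with 5% fetal bovine serum and 2 mM L-glutamine, seeded at 5,000–40,000 cells/well depending on doubling time. Single-dose screen at 10 µM gives growth percentage; dose-response series gives GI50.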

OVCAR-5 = assay: Anticancer activity against human OVCAR-5 cells assessed as cell growth inhibition incubated for 48 hrs by sulforhodamine B assay; format: functional; outline: as §1
HCT-116 [1] = assay: Anticancer activity against human HCT-116 cells assessed as cell growth inhibition at 10 uM incubated for 48 hrs by sulforhodamine B assay; format: functional; settings: read-out: GI
Outline: (§2)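 NCI-60 screen: cell lines grown in RPMI 1640 with 5% FBS and 2 mM L-glutamine, plated in 96-well plates at 5,000–40,000 cells/well depending on doubling time. Each line has one single-dose arm at 10 µM and one dose-response arm giving GI50.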

NCI-H226 = assay: Anticancer activity against human NCI-H226 cells assessed as cell growth inhibition incubated for 48 hrs by sulforhodamine B assay; format: functional; outline: as §1
T47D = assay: Anticancer activity against human T47D cells assessed as cell growth inhibition incubated for 48 hrs by sulforhodamine B assay; format: functional
786-0 = assay: Anticancer activity against human 786-0 cells assessed as cell growth inhibition at 10 uM incubated for 48 hrs by sulforhodamine B assay; format: functional; settings: read-out: GI; outline: as §2
HCC 2998 = assay: Anticancer activity against human HCC 2998 cells assessed as cell growth inhibition at 10 uM incubated for 48 hrs by sulforhodamine B assay; format: functional; settings: read-out: GI; outline: as §2
A549 = assay: Anticancer activity against human A549 cells assessed as cell growth inhibition incubated for 48 hrs by sulforhodamine B assay; format: functional; outline: as §2
TK-10 [2] = assay: Anticancer activity against human TK-10 cells assessed as cell growth inhibition incubated for 48 hrs by sulforhodamine B assay; format: functional
MDA-MB-435 = assay: Anticancer activity against human MDA-MB-435 cells assessed as cell growth inhibition incubated for 48 hrs by sulforhodamine B assay; format: functional; outline: as §1
SN12C = assay: Anticancer activity against human SN12C cells assessed inhibition of cell growth after 48 hrs by CellTiter-Glo luminescent assay; format: functional, cell-based
Outline: (§3)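 Renal lines grown in RPMI 1640 with 5% FBS and 2 mM L-glutamine, seeded into 384-well plates at 5,000–10,000 cells/well, held 2–3 h at 37 °C, 5% CO2. DMSO stocks (20 mM) serially halved ten times and added at 1:100. Cells exposed 48 h at 37 °C; CellTiter-Glo added, 10 min at room temperature, luminescence read.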

SF-268 = assay: Anticancer activity against human SF-268 cells assessed as cell growth inhibition incubated for 48 hrs by sulforhodamine B assay; format: functional; outline: as §1
HCT-116 [3] = assay: Anticancer activity against human HCT-116 cells assessed as cell growth inhibition incubated for 48 hrs by sulforhodamine B assay; format: functional; outline: as §2
Malme-3M = assay: Anticancer activity against human Malme-3M cells assessed as cell growth inhibition at 10 uM incubated for 48 hrs by sulforhodamine B assay; format: functional; settings: read-out: GI; outline: as §1
IGROV-1 = assay: Anticancer activity against human IGROV-1 cells assessed as cell growth inhibition at 10 uM incubated for 48 hrs by sulforhodamine B assay; format: functional; settings: read-out: GI; outline: as §2
KM12 [4] = assay: Anticancer activity against human KM12 cells assessed as cell growth inhibition incubated for 48 hrs by sulforhodamine B assay; format: functional; outline: as §2
UACC-257 [5] = assay: Anticancer activity against human UACC-257 cells assessed as cell growth inhibition incubated for 48 hrs by sulforhodamine B assay; format: functional
UACC-257 [6] = assay: Anticancer activity against human UACC-257 cells assessed as cell growth inhibition at 10 uM incubated for 48 hrs by sulforhodamine B assay; format: functional; settings: read-out: GI
K562 [7] = assay: Anticancer activity against human K562 cells assessed as cell growth inhibition incubated for 48 hrs by sulforhodamine B assay; format: functional; outline: as §2
MCF7 [8] = assay: Anticancer activity against human MCF7 cells assessed as cell growth inhibition at 10 uM incubated for 48 hrs by sulforhodamine B assay; format: functional; settings: read-out: GI; outline: as §1
OVCAR-3 = assay: Anticancer activity against human OVCAR-3 cells assessed as cell growth inhibition incubated for 48 hrs by sulforhodamine B assay; format: functional; outline: as §1
NCI/ADR-RES = assay: Anticancer activity against human NCI/ADR-RES cells assessed as cell growth inhibition at 10 uM incubated for 48 hrs by sulforhodamine B assay; format: functional; settings: read-out: GI; outline: as §1
SW-620 [9] = assay: Anticancer activity against human SW620 cells assessed as cell growth inhibition incubated for 48 hrs by sulforhodamine B assay; format: functional
SNB-19 = assay: Anticancer activity against human SNB-19 cells assessed as cell growth inhibition incubated for 48 hrs by sulforhodamine B assay; format: functional
NCI-H23 [10] = assay: Anticancer activity against human NCI-H23 cells assessed as cell growth inhibition at 10 uM incubated for 48 hrs by sulforhodamine B assay; format: functional; settings: read-out: GI; outline: as §1
KM12 [11] = assay: Anticancer activity against human KM12 cells assessed as cell growth inhibition at 10 uM incubated for 48 hrs by sulforhodamine B assay; format: functional; settings: read-out: GI; outline: as §2
SF-295 = assay: Anticancer activity against human SF-295 cells assessed as cell growth inhibition incubated for 48 hrs by sulforhodamine B assay; format: functional; outline: as §1
DU-145 = assay: Anticancer activity against human DU-145 cells assessed as cell growth inhibition incubated for 48 hrs by sulforhodamine B assay; format: functional; outline: as §2
UO-31 = assay: Anticancer activity against human UO-31 cells assessed as cell growth inhibition incubated for 48 hrs by sulforhodamine B assay; format: functional
SW-620 [12] = assay: Anticancer activity against human SW620 cells assessed as cell growth inhibition at 10 uM incubated for 48 hrs by sulforhodamine B assay; format: functional; settings: read-out: GI
MDA-MB-231 = assay: Anticancer activity against human MDA-MB-231 cells assessed as cell growth inhibition at 10 uM incubated for 48 hrs by sulforhodamine B assay; format: functional; settings: read-out: GI; outline: as §1
NCI-H23 [13] = assay: Anticancer activity against human NCI-H23 cells assessed as cell growth inhibition incubated for 48 hrs by sulforhodamine B assay; format: functional; outline: as §1
MOLT-4 = assay: Anticancer activity against human MOLT-4 cells assessed as cell growth inhibition incubated for 48 hrs by sulforhodamine B assay; format: functional; outline: as §1
UACC-62 = assay: Anticancer activity against human UACC-62 cells assessed as cell growth inhibition at 10 uM incubated for 48 hrs by sulforhodamine B assay; format: functional; settings: read-out: GI
SF-539 = assay: Anticancer activity against human SF-539 cells assessed as cell growth inhibition at 10 uM incubated for 48 hrs by sulforhodamine B assay; format: functional; settings: read-out: GI; outline: as §1
MCF7 [14] = assay: Anticancer activity against human MCF7 cells assessed as cell growth inhibition incubated for 48 hrs by sulforhodamine B assay; format: functional; outline: as §1
K562 [15] = assay: Anticancer activity against human K562 cells assessed as cell growth inhibition at 10 uM incubated for 48 hrs by sulforhodamine B assay; format: functional; settings: read-out: GI; outline: as §2
TK-10 [16] = assay: Anticancer activity against human TK-10 cells assessed inhibition of cell growth after 48 hrs by CellTiter-Glo luminescent assay; format: functional, cell-based; settings: TK-10, 48 h; outline: as §3
SK-OV-3 = assay: Anticancer activity against human SK-OV-3 cells assessed as cell growth inhibition incubated for 48 hrs by sulforhodamine B assay; format: functional

COc1cc(CBr)c(B2OC(C)(C)C(C)(C)O2)c(CBr)c1 was tested. Which GI50 (OVCAR-4) did it give?
Its GI50 is 2000 nM.

And the GI50 (OVCAR-5)?
The GI50 was 2000 nM.

And the inhibition of growth at 10 µM (HCT-116 [1])?
The inhibition of growth at 10 µM was less than 50%.

What about the GI50 (NCI-H226) of the same molecule?
Its GI50 is 2000 nM.

What about the GI50 (T47D) of the same molecule?
Its GI50 is 2000 nM.

And the inhibition of growth at 10 µM (786-0)?
The inhibition of growth at 10 µM was less than 50%.

And the inhibition of growth at 10 µM (HCC 2998)?
The inhibition of growth at 10 µM was less than 50%.

And the GI50 (A549)?
Its GI50 is 2000 nM.

And the GI50 (TK-10 [2])?
The GI50 was 2000 nM.

And the GI50 (MDA-MB-435)?
Its GI50 is 2000 nM.

And the IC50 (SN12C)?
Its IC50 is 18600 nM.

And the GI50 (SF-268)?
Its GI50 is 2000 nM.

And the GI50 (HCT-116 [3])?
Its GI50 is 2000 nM.

What about the inhibition of growth at 10 µM (Malme-3M) of the same molecule?
Its inhibition of growth at 10 µM is less than 50%.

And the inhibition of growth at 10 µM (IGROV-1)?
Its inhibition of growth at 10 µM is less than 50%.

What about the GI50 (KM12 [4]) of the same molecule?
The GI50 was 2000 nM.

And the GI50 (UACC-257 [5])?
Its GI50 is 2000 nM.

And the inhibition of growth at 10 µM (UACC-257 [6])?
Its inhibition of growth at 10 µM is less than 50%.

What about the GI50 (K562 [7]) of the same molecule?
Its GI50 is 2000 nM.

What about the inhibition of growth at 10 µM (MCF7 [8]) of the same molecule?
Its inhibition of growth at 10 µM is less than 50%.

What about the GI50 (OVCAR-3) of the same molecule?
Its GI50 is 2000 nM.

What about the inhibition of growth at 10 µM (NCI/ADR-RES) of the same molecule?
The inhibition of growth at 10 µM was less than 50%.

And the GI50 (SW-620 [9])?
Its GI50 is 2000 nM.

What about the GI50 (SNB-19) of the same molecule?
Its GI50 is 2000 nM.

What about the inhibition of growth at 10 µM (NCI-H23 [10]) of the same molecule?
The inhibition of growth at 10 µM was less than 50%.

What about the inhibition of growth at 10 µM (KM12 [11]) of the same molecule?
Its inhibition of growth at 10 µM is less than 50%.

And the GI50 (SF-295)?
The GI50 was 2000 nM.

And the GI50 (DU-145)?
The GI50 was 2000 nM.

What about the GI50 (UO-31) of the same molecule?
Its GI50 is 2000 nM.

What about the inhibition of growth at 10 µM (SW-620 [12]) of the same molecule?
Its inhibition of growth at 10 µM is less than 50%.

And the inhibition of growth at 10 µM (MDA-MB-231)?
Its inhibition of growth at 10 µM is less than 50%.

And the GI50 (NCI-H23 [13])?
The GI50 was 2000 nM.

What about the GI50 (MOLT-4) of the same molecule?
Its GI50 is 2000 nM.

And the inhibition of growth at 10 µM (UACC-62)?
Its inhibition of growth at 10 µM is less than 50%.

What about the inhibition of growth at 10 µM (SF-539) of the same molecule?
The inhibition of growth at 10 µM was less than 50%.

What about the GI50 (MCF7 [14]) of the same molecule?
The GI50 was 2000 nM.

And the inhibition of growth at 10 µM (K562 [15])?
The inhibition of growth at 10 µM was less than 50%.

And the IC50 (TK-10 [16])?
The IC50 was 16200 nM.

And the GI50 (SK-OV-3)?
The GI50 was 2000 nM.
